Bioassay records (PubChem BioAssay)
MrgX1 allo act – allosterically activates human MrgX1 receptor signaling | B-score at 10 µM | MrgX1-HEK293, Fluo-4 calcium flux, FDSS; stronger effect = higher value | 310,000 compounds, 0.63% hits;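 active = plate-corrected calcium response at least 3 library SD above typical, normal starting fluorescence, not activating the receptor alone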;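 note: compound read alongside a low EC10 to EC30 dose of BAM8-22 agonist; peak minus trough fluorescence over baseline measured at the second addition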
Target sequence (Q96LB2 whole entry, looked up): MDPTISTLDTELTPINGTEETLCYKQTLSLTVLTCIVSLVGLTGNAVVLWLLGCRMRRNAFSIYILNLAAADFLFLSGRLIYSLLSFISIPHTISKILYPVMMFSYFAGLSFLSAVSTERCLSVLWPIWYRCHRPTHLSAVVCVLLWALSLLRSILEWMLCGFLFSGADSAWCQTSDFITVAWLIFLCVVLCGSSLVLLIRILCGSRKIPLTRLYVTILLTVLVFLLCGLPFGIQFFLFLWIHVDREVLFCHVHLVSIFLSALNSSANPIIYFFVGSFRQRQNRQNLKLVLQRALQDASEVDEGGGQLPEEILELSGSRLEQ
RGS4 pot – potentiators or activators of RGS4; AID 463111; 310,000 compounds, 0.92% hits; HEK293 M3R/inducible RGS4, carbachol calcium flux Fluo4; stronger effect = lower value; B-score at 10 µM;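 active = B-score of the integrated calcium signal more than 4 SD below the library mean, with starting fluorescence not abnormally high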;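 note: negative B-score means reduced calcium response which marks RGS4 activation or potentiation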
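System: HEK293 FlpIn-TREx cells, stable M3R, doxycycline-inducible RGS4. Timing: overnight RGS4 induction, 30 min dye load 37 °C, 20 min compound RT. Also added: carbachol, ECmax concentration. Measured by: Fluo4 fluorescence kinetic imaging of calcium. Evaluation: integrated calcium ratio converted to B score.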
RGS4 inh – inhibitors of human RGS4 | AID 463165 | P49798 | B-score at 10 µM | HEK293 M3R/RGS4 inducible, Fluo-4 calcium flux; stronger effect = higher value; triggered by carbachol at its EC20 | 310,000 compounds, 0.45% hits;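 active = B-score, a plate-corrected calcium signal, over three deviations above library mean, with baseline fluorescence within five deviations of library mean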;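 note: RGS4 expression induced by doxycycline in cells with stable M3 receptor; B-score is computed from the integrated fluorescence ratio over baseline after carbachol; higher B-score means a larger calcium signal and so more RGS4 inhibition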
Target sequence (P49798 whole entry, looked up): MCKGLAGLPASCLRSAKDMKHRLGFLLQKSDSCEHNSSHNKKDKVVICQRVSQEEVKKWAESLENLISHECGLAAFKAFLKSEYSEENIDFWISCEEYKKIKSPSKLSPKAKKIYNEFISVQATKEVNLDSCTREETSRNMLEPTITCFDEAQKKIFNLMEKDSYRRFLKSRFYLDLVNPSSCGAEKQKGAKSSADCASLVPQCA
MrgX1 antag – human MrgX1 receptor antagonism, primary screen; MRGX1-HEK293 calcium flux, Fluo-4, BAM8-22 antagonism; stronger effect = lower value; 310,000 compounds, 1.3% hits; AID 588676; B-score at 10 µM;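 active = calcium-response B-score plate-corrected more than 3 library SD below zero, starting fluorescence within 5 deviations, no agonist response on first addition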;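 note: peak minus trough fluorescence over baseline after final BAM8-22 challenge near maximal dose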
MrgX1 agonist – activates human MrgX1 receptor signaling; B-score at 10 µM; 310,000 compounds, 0.44% hits; Q96LB2; MrgX1-HEK293 cells, Fluo-4 calcium fluorescence, agonist mode; stronger effect = higher value;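 active = calcium response B-score plate-corrected fluorescence ratio at least 3 library SD, with starting fluorescence B-score inside 5 SD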
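Assay system: stable human MrgX1 HEK293 cell line. Quantity: 15,000 cells per well. Schedule: cells plated overnight, dye loaded 0.5 h 37 °C, 0.5 h room temperature. Detection: Fluo-4 NW calcium-flux fluorescence, kinetic read. Read-out basis: peak-minus-minimum fluorescence over baseline, converted to B scores. Control set: positive and negative control wells on each plate.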
RGS4 block valid – RGS4 inhibitor validation | shares compounds with RGS4 inh | HEK293 M3R/RGS4, carbachol calcium Fluo-4 fluorescence; carbachol added at its EC20; 0 = buffer wells, 100 = carbachol control | calcium response, % at 10 µM | 1,700 compounds, 65% hits;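 active = duplicate-averaged calcium response above the buffer-only control mean plus 5 SD of those controls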;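 note: integrated fluorescence ratio F max minus min over baseline F0; higher response in RGS4-induced cells means RGS4 inhibition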
RGS4 uninduced – non-induced cell nonspecific activity of RGS4 inhibitors | shares compounds with RGS4 inh | HEK293 M3R non-induced, carbachol calcium Fluo-4; submaximal (EC20) carbachol stimulus; buffer wells 0%, carbachol control wells 100% | activity (percent), % at 10 µM | 1,900 compounds, 20% hits; call rule not given here;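 note: RGS4 induction absent so cells express M3R without RGS4; higher means more calcium signal and flags a non-specific hit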
RGS4 inh ctr2 – second RGS4 inhibitor counter-screen in uninduced cells lacking carbachol; shares compounds with RGS4 inh; HEK293 M3R/RGS4 non-induced, Fluo-4 calcium, no carbachol; normalised: buffer wells 0%, carbachol wells 100%; calcium response (agonist-mode artifact), % at 10 µM; 1,900 compounds, 22% hits;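 active = duplicate-averaged calcium rise in uninduced cells above buffer wells' mean plus 5 SD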
Large screens that a line does not name were inactive (follow-up assays come after a bar, where shown). Rows were chosen to be rich in hits. Some 3.5% of all compounds tested hit in one or more screens of this group.

CN(c1ccc(C(=O)Nc2ccccc2C(F)(F)F)cc1)S(C)(=O)=O	none
COc1cc2c(cc1OC)-c1cc(Nc3ccc(F)cc3)nc(=O)n1CC2	none | RGS4 block valid inactive | RGS4 uninduced inactive | RGS4 inh ctr2 inactive
CCC(C)(C)n1nnnc1C(c1ccccc1)N1CCN(Cc2ccccc2)CC1 (stereo not given)	none
Fc1ccccc1CN1CCCC(NC2CCC2)C1 (stereo not given)	RGS4 inh 6.9 | RGS4 block valid 8.0% | RGS4 uninduced inactive | RGS4 inh ctr2 inactive
Cc1ccc(NC(=S)N/N=C/c2c(C)[nH]c3ccccc23)cc1	RGS4 inh 4.93 | RGS4 block valid 6.5% | RGS4 uninduced inactive | RGS4 inh ctr2 12.0%
Cc1cc(C)n(C(C[N+](=O)[O-])c2ccc(Cl)cc2)n1 (stereo not given)	RGS4 inh 14 | RGS4 block valid 8.0% | RGS4 uninduced 44% | RGS4 inh ctr2 22%
CCOc1ccc(CCNC(=O)COC(=O)c2nc(Cl)ccc2Cl)cc1OCC	none
CCCCCN1CN(S(=O)(=O)c2cccs2)c2nc3ccccc3nc21	none
CCn1c2ccccc2c2cc(C3C(C#N)=C(N)Oc4n[nH]c(COC)c43)ccc21 (stereo not given)	RGS4 inh 25 | RGS4 block valid 39% | RGS4 uninduced 34% | RGS4 inh ctr2 inactive
COc1cnc(-c2ccccn2)nc1Oc1ccc(Cl)c2ccccc12	RGS4 inh 10 | RGS4 block valid 16% | RGS4 uninduced inactive | RGS4 inh ctr2 inactive
COC(=O)C1=C(CS(=O)(=O)c2ccccc2)NC(=O)NC1c1ccc(OC)c(OC)c1 (stereo not given)	none | RGS4 block valid inactive | RGS4 uninduced inactive | RGS4 inh ctr2 inactive
Cc1cc(-n2c(C)c3c(C)nnc(C)c3c2C)ccc1N	none
N#C/C(=C\c1cccc(O)c1)C(=O)N1CCCCC1	RGS4 inh 6.3 | RGS4 block valid 8.0% | RGS4 uninduced inactive | RGS4 inh ctr2 9.0%
CC(C)c1ccc(/C=N/n2c(COc3ccccc3)n[nH]c2=S)cc1	none
O=C1Cc2ccccc2C(=O)N1c1ccccc1	RGS4 inh 5.56 | RGS4 block valid 5.0% | RGS4 uninduced inactive | RGS4 inh ctr2 inactive
Cc1noc(NS(=O)(=O)c2ccc(N/C=C/C(=O)c3ccc(F)cc3)cc2)c1C	none | RGS4 uninduced inactive | RGS4 inh ctr2 inactive
Cc1c(Cl)c(C(=O)N2CCCC2)nn1C	none
CCCCC(=O)Nc1ccccc1Oc1ccccc1	none
CC(=O)Nc1ccc(S(=O)(=O)NCCC(=O)OCc2ccc([N+](=O)[O-])cc2)cc1	none
Cc1ccc(/C=C(\NC(=O)c2ccc(C)cc2)c2nc(=S)[nH][nH]2)cc1	RGS4 inh 11 | RGS4 block valid 35% | RGS4 uninduced 44% | RGS4 inh ctr2 inactive
Cc1cc(N)n2nc(C)c(-c3ccc(Cl)cc3)c2n1	RGS4 inh 7.8 | RGS4 block valid 10% | RGS4 uninduced inactive | RGS4 inh ctr2 inactive
Clc1cccc(Cl)c1CO/N=C/c1cccs1	none
CCCCC(NC(=O)COc1cc2c(c3oc(=O)cc(C)c13)CCC(C)(C)O2)C(=O)O (stereo not given)	RGS4 inh 5.66 | RGS4 block valid inactive | RGS4 uninduced inactive | RGS4 inh ctr2 inactive
C=CC(C)(C)c1c(O)c(CC=C(C)C)c(O)c2c(=O)c3ccc(O)c(O)c3oc12	RGS4 inh 6 | RGS4 block valid 9.5% | RGS4 uninduced inactive | RGS4 inh ctr2 inactive
